The values that follow come from ChEMBL document CHEMBL4325837, “Discovery of novel NO-releasing celastrol derivatives with Hsp90 inhibition and cytotoxic activities” (Eur J Med Chem, 2018).

Active and inactive are the calls of the source. No cut-off for these calls is given here.

Data set [1] has as its system A549. As to the kind of experiment: Antiproliferative activity against human A549 cells after 48 hrs by MTT assay. It counts as functional, cell-based. The note with it: A549, 48 h. The method, boiled down: (§1)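 MTT assay. Cells were seeded at 5.0 × 10⁴ cells/ml in 100 μL per well and grown 24 h. They were then exposed to a range of concentrations for 48 h. MTT (5 mg/ml) was added for 4 h, the supernatant was removed and DMSO was added. OD was read at 570 nm. Assays were run in triplicate and IC50 is reported as mean ± SD, n = 3.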

The subject of another data set is MCF7. In words: Antiproliferative activity against human MCF7 cells after 48 hrs by MTT assay. It is filed as functional, cell-based. To be noted: MCF7, 48 h. The method, boiled down:
as §1
In general terms: Tetrazolium assays rely on reduction of a dye to a coloured formazan, in cell work by metabolically active cells.

The next data set relates to HOS. As to the kind of experiment: Antiproliferative activity against human HOS cells after 48 hrs by MTT assay. It counts as functional, cell-based. The method, boiled down:
as §1

The next data set relates to HepG2. As to the kind of experiment: Antiproliferative activity against human HepG2 cells after 48 hrs by MTT assay. It counts as functional, cell-based. To be noted: HepG2, 48 h. The method, boiled down:
as §1

Data set [2] can be described thus: Drug metabolism in human A549 cells assessed as nitric oxide release at 4 uM measured up to 24 hrs. It counts as ADME, cell-based. To be noted: a549, 24 h. The method, boiled down: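 A549 cells were seeded at 5.0 × 10⁴ cells/ml in 100 μL wells and grown 24 h at 37 °C. Hybrids were added at 4 μM for varying times, with 24 h used for the full set. NO was measured with a Nitrate/Nitrite assay kit against a standard curve, reading OD at 550 nm. Values are the mean of three independent experiments.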

The test system of data set [3] is A549. In words: Induction of apoptosis in human A549 cells assessed as viable cells at 1.2 uM after 48 hrs by Annexin V-FITC/propidium iodide staining-based flow cytometric analysis (reference value: 98.5%). It is filed as functional. The note with it: A549, 48 h, read-out: Activity.
The test system of data set [4] is A549. In words: Induction of apoptosis in human A549 cells assessed as early apoptotic cells at 1.2 uM after 48 hrs by Annexin V-FITC/propidium iodide staining-based flow cytometric analysis (reference value: 0.5%). It counts as functional. On the technique in general: A flow cytometer gives signals particle by particle.
In data set [5] the test system is A549. In words: Induction of apoptosis in human A549 cells assessed as late apoptotic cells at 1.2 uM after 48 hrs by Annexin V-FITC/propidium iodide staining-based flow cytometric analysis (reference value: 0.4%). It counts as functional.
Data set [6] concerns A549. In words: Induction of apoptosis in human A549 cells assessed as necrotic cells at 1.2 uM after 48 hrs by Annexin V-FITC/propidium iodide staining-based flow cytometric analysis (reference value: 0.6%). It counts as functional.
Data set [7] deals with Heat shock protein HSP90 (Homo sapiens) (UniProt P07900+P08238). As to the kind of experiment: Inhibition of HSP90 in human A549 cells assessed as decrease in Akt phosphorylation at 2.5 uM after 24 hrs by Western blot analysis. It is filed as cell-based. Background: In western blotting, separated proteins are transferred to a membrane and probed.

As a reminder, the IC50 is the concentration needed to halve the response being measured. A low value points to higher potency. Regarding `CC1=C(O)C(=O)C=C2C1=CC=C1[C@@]2(C)CC[C@@]2(C)[C@@H]3C[C@](C)(C(=O)OCCCOc4no[n+]([O-])c4S(=O)(=O)c4ccccc4)CC[C@]3(C)CC[C@]12C`, the IC50 amounted to 2890 nM in the data set on A549 [1], 2120 nM in the data set with MCF7, 1870 nM in the data set with HOS and 4530 nM with HepG2.

With `CC1=C(O)C(=O)C=C2C1=CC=C1[C@@]2(C)CC[C@@]2(C)[C@@H]3C[C@](C)(C(=O)OCCCCO[N+](=O)[O-])CC[C@]3(C)CC[C@]12C`, the IC50 in the data set with A549 [1] came out at 4210 nM; with MCF7 it was 3820 nM; with HOS it was 2430 nM; with HepG2, 6080 nM. In addition, the Drug metabolism result in data set [2] is “Metabolite_Detected”.

Turning to `CC1=C(O)C(=O)C=C2C1=CC=C1[C@@]2(C)CC[C@@]2(C)[C@@H]3C[C@](C)(C(=O)NCCOc4no[n+]([O-])c4S(=O)(=O)c4ccccc4)CC[C@]3(C)CC[C@]12C`, the IC50 in the data set with A549 [1] stood at 1080 nM; with MCF7, 1520 nM; in the data set with HOS it was 1470 nM; with HepG2, 3820 nM. The Drug metabolism result in [2] is recorded as “Metabolite_Detected”.

In the case of `CC1=C(O)C(=O)C=C2C1=CC=C1[C@@]2(C)CC[C@@]2(C)[C@@H]3C[C@](C)(C(=O)OCCOc4no[n+]([O-])c4S(=O)(=O)c4ccccc4)CC[C@]3(C)CC[C@]12C`, the IC50 in the data set on A549 [1] is 2280 nM; in the data set with MCF7, 2760 nM; in the data set on HOS it was 1690 nM; with HepG2, 4750 nM. Also, in data set [2], the Drug metabolism entry was “Metabolite_Detected”.

Take `CC1=C(O)C(=O)C=C2C1=CC=C1[C@@]2(C)CC[C@@]2(C)[C@@H]3C[C@](C)(C(=O)OCCCO[N+](=O)[O-])CC[C@]3(C)CC[C@]12C`: the IC50 with A549 [1] is 3220 nM; in the data set with MCF7, 2540 nM; in the data set on HOS, 1370 nM; with HepG2, 1850 nM. For the same compound, in [2], the Drug metabolism result is “Metabolite_Detected”.

Turning to `CC1=C(O)C(=O)C=C2C1=CC=C1[C@@]2(C)CC[C@@]2(C)[C@@H]3C[C@](C)(C(=O)OCCCCOc4no[n+]([O-])c4S(=O)(=O)c4ccccc4)CC[C@]3(C)CC[C@]12C`, the IC50 stood at 2460 nM in the data set with A549 [1], 3950 nM in the data set on MCF7, 2470 nM with HOS and 3530 nM in the data set on HepG2.

Turning to `CC1=C(O)C(=O)C=C2C1=CC=C1[C@@]2(C)CC[C@@]2(C)[C@@H]3C[C@](C)(C(=O)OCC(C)Oc4no[n+]([O-])c4S(=O)(=O)c4ccccc4)CC[C@]3(C)CC[C@]12C` (stereo not given in full), the IC50 worked out at 2070 nM in the data set with A549 [1], 2020 nM with MCF7, 3030 nM in the data set on HOS and 2390 nM in the data set with HepG2.

For `CC1=C(O)C(=O)C=C2C1=CC=C1[C@@]2(C)CC[C@@]2(C)[C@@H]3C[C@](C)(C(=O)OCCCCCCO[N+](=O)[O-])CC[C@]3(C)CC[C@]12C`, the IC50 in the data set with A549 [1] was determined as 3670 nM; in the data set with MCF7, 3170 nM; with HOS, 3360 nM; with HepG2, 4710 nM.

As to `CC1=C(O)C(=O)C=C2C1=CC=C1[C@@]2(C)CC[C@@]2(C)[C@@H]3C[C@](C)(C(=O)OCCCCCO[N+](=O)[O-])CC[C@]3(C)CC[C@]12C`, the IC50 is 5320 nM in the data set with A549 [1], 3010 nM with MCF7, 2900 nM with HOS and 3400 nM in the data set on HepG2.

Consider `CC1=C(O)C(=O)C=C2C1=CC=C1[C@@]2(C)CC[C@@]2(C)[C@@H]3C[C@](C)(C(=O)OCC(C)COc4no[n+]([O-])c4S(=O)(=O)c4ccccc4)CC[C@]3(C)CC[C@]12C` (stereo not given in full), for which the IC50 in the data set on A549 [1] was 1110 nM; with MCF7, 1490 nM; with HOS it was 1670 nM; with HepG2, 2390 nM. The Drug metabolism result in [2] is recorded as “Metabolite_Detected”.

Regarding `CC1=C(O)C(=O)C=C2C1=CC=C1[C@@]2(C)CC[C@@]2(C)[C@@H]3C[C@](C)(C(=O)O)CC[C@]3(C)CC[C@]12C` [CELASTROL], the IC50 is 1430 to 1570 nM with A549 [1], 1560 nM in the data set on MCF7, 930 nM in the data set with HOS and 1620 nM with HepG2. Moreover, in the data set on A549 [3], the viability at 1.2 µM was 75.8%. Moreover, the Activity worked out at 7.8% with A549 [4], 11.2% in the data set on A549 [5] and 5.2% in the data set with A549 [6]. Further, the inhibition entry in [7] is “Active”.

Turning to `NCCCOc1no[n+]([O-])c1S(=O)(=O)c1ccccc1`, 25500 nM corresponded to half-maximal inhibition in the data set with A549 [1] (IC50).
